Test results published in ChEMBL document CHEMBL1131343, “Nonpeptide cyclic cyanoguanidines as HIV-1 protease inhibitors: synthesis, structure-activity relationships, and X-ray crystal structure studies” (J Med Chem, 1998).

Experiments:
[1] = tested on: Human immunodeficiency virus 1; test: The antiviral potency (IC90) was assessed by measuring their effect on the accumulation of viral RNA transcripts on HIV-1 RF infected MT-2 cells; type: functional; conditions: Human immunodeficiency virus 1, MT2
Outline: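 HIV-1 RF infection of MT-2 cells; the read-out is viral RNA transcript accumulation measured 3 days after infection. IC90 is taken from this read-out.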

[2] = target: Human immunodeficiency virus type 1 protease (Human immunodeficiency virus 1, UniProt Q72874); test: Binding affinity for HIV-1 protease enzyme was measured by using fluorescent peptide substrate

Question: `Nc1cccc(CN2C(=O)N(Cc3cccc(N)c3)[C@H](Cc3ccccc3)[C@H](O)[C@@H](O)[C@H]2Cc2ccccc2)c1` [MOZENAVIR] was tested. Which IC90 [1] did it give?
Answer: 130 nM

Question: What about the Ki [2] of the same molecule?
Answer: 0.28 nM

Question: Which results are given for `N#CN=C1N(Cc2ccc(C#N)cc2)[C@H](Cc2ccccc2)[C@H](O)[C@@H](O)[C@@H](Cc2ccccc2)N1Cc1ccc(C#N)cc1`?
Answer: IC90 [1]: 7700 nM; Ki [2]: 128 nM

Question: What does the source list for `N#CN=C1N(Cc2cccc(OCc3ccccc3)c2)[C@H](Cc2ccccc2)[C@H](O)[C@@H](O)[C@@H](Cc2ccccc2)N1Cc1cccc(OCc2ccccc2)c1`?
Answer: IC90 [1]: > 67300 nM; Ki [2]: 1370 nM

Question: `NC(=O)NC1=N[C@H](Cc2ccccc2)[C@H](O)[C@@H](O)[C@@H](Cc2ccccc2)N1` was tested. Which IC90 [1] did it give?
Answer: > 142000 nM

Question: And the Ki [2]?
Answer: > 12500 nM

Question: For `O=C1N[C@H](Cc2ccccc2)[C@H](O)[C@@H](O)[C@@H](Cc2ccccc2)N1`, which Ki [2] is on record?
Answer: 267 nM

Question: Which results are given for `CCCCN1C(=NC#N)N(CCCC)[C@H](Cc2ccccc2)[C@H](O)[C@@H](O)[C@H]1Cc1ccccc1`?
Answer: IC90 [1]: 2600 nM; Ki [2]: 2.7 nM

Question: What does the source list for `N#CN=C1N(Cc2cccc([N+](=O)[O-])c2)[C@H](Cc2ccccc2)[C@H](O)[C@@H](O)[C@@H](Cc2ccccc2)N1Cc1cccc([N+](=O)[O-])c1`?
Answer: IC90 [1]: 17700 nM; Ki [2]: 89 nM

Question: For `O=C1N(CC2CCCCC2)[C@H](Cc2ccccc2)[C@H](O)[C@@H](O)[C@@H](Cc2ccccc2)N1CC1CCCCC1`, which IC90 [1] is on record?
Answer: 96000 nM

Question: Which results are given for `O=C1N(Cc2cccc(OCc3ccccc3)c2)[C@H](Cc2ccccc2)[C@H](O)[C@@H](O)[C@@H](Cc2ccccc2)N1Cc1cccc(OCc2ccccc2)c1`?
Answer: IC90 [1]: > 70000 nM; Ki [2]: 340 nM

Question: Which results are given for `N#CN=C1N(Cc2cccc(N)c2)[C@H](Cc2ccccc2)[C@H](O)[C@@H](O)[C@@H](Cc2ccccc2)N1Cc1cccc(N)c1`?
Answer: IC90 [1]: 500 nM; Ki [2]: 7.4 nM

Question: For `N#CN=C1N(Cc2ccc([N+](=O)[O-])cc2)[C@H](Cc2ccccc2)[C@H](O)[C@@H](O)[C@@H](Cc2ccccc2)N1Cc1ccc([N+](=O)[O-])cc1`, which IC90 [1] is on record?
Answer: 19300 nM

Question: And the Ki [2]?
Answer: 67 nM

Question: What does the source list for `CC(C)=CCN1C(=O)N(CC=C(C)C)[C@H](Cc2ccccc2)[C@H](O)[C@@H](O)[C@H]1Cc1ccccc1`?
Answer: IC90 [1]: 860 nM; Ki [2]: 1.6 nM

Question: `N#CN=C1N(Cc2cccc(O)c2)[C@H](Cc2ccccc2)[C@H](O)[C@@H](O)[C@@H](Cc2ccccc2)N1Cc1cccc(O)c1` was tested. Which IC90 [1] did it give?
Answer: 130 nM

Question: What about the Ki [2] of the same molecule?
Answer: 0.72 nM

Question: What does the source list for `N#CN=C1N(Cc2ccc(N)cc2)[C@H](Cc2ccccc2)[C@H](O)[C@@H](O)[C@@H](Cc2ccccc2)N1Cc1ccc(N)cc1`?
Answer: IC90 [1]: 2300 nM; Ki [2]: 25 nM

Question: `N#CN=C1N(Cc2ccccc2)[C@H](Cc2ccccc2)[C@H](O)[C@@H](O)[C@@H](Cc2ccccc2)N1Cc1ccccc1` was tested. Which IC90 [1] did it give?
Answer: 3800 nM

Question: What about the Ki [2] of the same molecule?
Answer: 20 nM

Question: For `N#CN=C1N(Cc2ccc(OCc3ccccc3)cc2)[C@H](Cc2ccccc2)[C@H](O)[C@@H](O)[C@@H](Cc2ccccc2)N1Cc1ccc(OCc2ccccc2)cc1`, which IC90 [1] is on record?
Answer: 67300 nM

Question: And the Ki [2]?
Answer: 900 nM

Question: Which results are given for `N#CN=C1N(Cc2cccc(C#N)c2)[C@H](Cc2ccccc2)[C@H](O)[C@@H](O)[C@@H](Cc2ccccc2)N1Cc1cccc(C#N)c1`?
Answer: IC90 [1]: 3100 nM; Ki [2]: 27 nM

Question: What does the source list for `N#CN=C1N(Cc2ccc3ccccc3c2)[C@H](Cc2ccccc2)[C@H](O)[C@@H](O)[C@@H](Cc2ccccc2)N1Cc1ccc2ccccc2c1`?
Answer: IC90 [1]: > 79000 nM; Ki [2]: 22 nM

Question: Which results are given for `N#CN=C1N(Cc2ccc(CO)cc2)[C@H](Cc2ccccc2)[C@H](O)[C@@H](O)[C@@H](Cc2ccccc2)N1Cc1ccc(CO)cc1`?
Answer: IC90 [1]: 3200 nM; Ki [2]: 11 nM

Question: How did the IC90 [1] turn out when `O=C1N(Cc2ccc(OCc3ccccc3)cc2)[C@H](Cc2ccccc2)[C@H](O)[C@@H](O)[C@@H](Cc2ccccc2)N1Cc1ccc(OCc2ccccc2)cc1` was run?
Answer: > 70000 nM

Question: What about the Ki [2] of the same molecule?
Answer: 542 nM

Question: How did the IC90 [1] turn out when `O=C1N(Cc2ccc([N+](=O)[O-])cc2)[C@H](Cc2ccccc2)[C@H](O)[C@@H](O)[C@@H](Cc2ccccc2)N1Cc1ccc([N+](=O)[O-])cc1` was run?
Answer: 8400 nM

Question: What about the Ki [2] of the same molecule?
Answer: 32 nM

Question: How did the IC90 [1] turn out when `O=C1N(Cc2ccc3ccccc3c2)[C@H](Cc2ccccc2)[C@H](O)[C@@H](O)[C@@H](Cc2ccccc2)N1Cc1ccc2ccccc2c1` was run?
Answer: 3900 nM

Question: What about the Ki [2] of the same molecule?
Answer: 0.31 nM

Question: `CC(C)CCN1C(=O)N(CCC(C)C)[C@H](Cc2ccccc2)[C@H](O)[C@@H](O)[C@H]1Cc1ccccc1` was tested. Which IC90 [1] did it give?
Answer: 4300 nM

Question: `N#CN=C1N(Cc2cccc(CO)c2)[C@H](Cc2ccccc2)[C@H](O)[C@@H](O)[C@@H](Cc2ccccc2)N1Cc1cccc(CO)c1` was tested. Which IC90 [1] did it give?
Answer: 590 nM

Question: What about the Ki [2] of the same molecule?
Answer: 1.7 nM

Question: With `CCCN1C(=NC#N)N(CCC)[C@H](Cc2ccccc2)[C@H](O)[C@@H](O)[C@H]1Cc1ccccc1` as the molecule, how does the IC90 [1] read?
Answer: 7400 nM

Question: What about the Ki [2] of the same molecule?
Answer: 14 nM

Question: With `N#CN=C1N(CC2CC2)[C@H](Cc2ccccc2)[C@H](O)[C@@H](O)[C@@H](Cc2ccccc2)N1CC1CC1` as the molecule, how does the IC90 [1] read?
Answer: 5000 nM

Question: What about the Ki [2] of the same molecule?
Answer: 22 nM

Question: What does the source list for `N#CN=C1N(CC2CCCCC2)[C@H](Cc2ccccc2)[C@H](O)[C@@H](O)[C@@H](Cc2ccccc2)N1CC1CCCCC1`?
Answer: IC90 [1]: 1100 nM; Ki [2]: 5.7 nM

Question: How did the IC90 [1] turn out when `N#CN=C1N(Cc2ccc(O)cc2)[C@H](Cc2ccccc2)[C@H](O)[C@@H](O)[C@@H](Cc2ccccc2)N1Cc1ccc(O)cc1` was run?
Answer: 250 nM

Question: And the Ki [2]?
Answer: 2.6 nM

Question: Which IC90 [1] does the source give for `N#CN=C1N(CC2CCCC2)[C@H](Cc2ccccc2)[C@H](O)[C@@H](O)[C@@H](Cc2ccccc2)N1CC1CCCC1` here?
Answer: 350 nM

Question: What about the Ki [2] of the same molecule?
Answer: 1.5 nM

Question: With `N#Cc1cccc(CN2C(=O)N(Cc3cccc(C#N)c3)[C@H](Cc3ccccc3)[C@H](O)[C@@H](O)[C@H]2Cc2ccccc2)c1` as the molecule, how does the IC90 [1] read?
Answer: 2200 nM

Question: With `N#Cc1ccc(CN2C(=O)N(Cc3ccc(C#N)cc3)[C@H](Cc3ccccc3)[C@H](O)[C@@H](O)[C@H]2Cc2ccccc2)cc1` as the molecule, how does the IC90 [1] read?
Answer: 5800 nM

Question: What about the Ki [2] of the same molecule?
Answer: 52 nM

Question: With `CC(C)CCN1C(=NC#N)N(CCC(C)C)[C@H](Cc2ccccc2)[C@H](O)[C@@H](O)[C@H]1Cc1ccccc1` as the molecule, how does the IC90 [1] read?
Answer: 1100 nM

Question: What about the Ki [2] of the same molecule?
Answer: 3.8 nM

Question: Which results are given for `Nc1ccc(CN2C(=O)N(Cc3ccc(N)cc3)[C@H](Cc3ccccc3)[C@H](O)[C@@H](O)[C@H]2Cc2ccccc2)cc1`?
Answer: IC90 [1]: 110 nM; Ki [2]: 1.1 nM

Question: How did the IC90 [1] turn out when `CC(C)=CCN1C(=NC#N)N(CC=C(C)C)[C@H](Cc2ccccc2)[C@H](O)[C@@H](O)[C@H]1Cc1ccccc1` was run?
Answer: 4700 nM

Question: And the Ki [2]?
Answer: 30 nM

Question: With `N#CN=C1N(CC2CCC2)[C@H](Cc2ccccc2)[C@H](O)[C@@H](O)[C@@H](Cc2ccccc2)N1CC1CCC1` as the molecule, how does the IC90 [1] read?
Answer: 840 nM

Question: What about the Ki [2] of the same molecule?
Answer: 2 nM

Question: How did the IC90 [1] turn out when `O=C1N(Cc2ccc(O)cc2)[C@H](Cc2ccccc2)[C@H](O)[C@@H](O)[C@@H](Cc2ccccc2)N1Cc1ccc(O)cc1` was run?
Answer: 32 nM

Question: Which results are given for `C=CCN1C(=NC#N)N(CC=C)[C@H](Cc2ccccc2)[C@H](O)[C@@H](O)[C@H]1Cc1ccccc1`?
Answer: IC90 [1]: 51000 nM; Ki [2]: 37 nM

Question: Which IC90 [1] does the source give for `O=C1N(Cc2ccc(CO)cc2)[C@H](Cc2ccccc2)[C@H](O)[C@@H](O)[C@@H](Cc2ccccc2)N1Cc1ccc(CO)cc1` [DMP-323] here?
Answer: 57 nM
